Compound activity: PubChem BioAssay, Broad Institute
Hits are enriched below; roughly 3.6% of the tested compounds scored in any of these assays.
SKKanGAS inh – S. pyogenes SKKanGAS growth inhibitors in kanamycin, primary screen, streptokinase expression inhibitor project, SKKanGAS strain, BacTiter-Glo luminescence; 6 h; inhibition, % at 7.5 µM; hit rate 1.3% among 300,000;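 active = mean replicate score, as percent of positive control median, at least 50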;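 note: strain carries kanamycin resistance gene driven by streptokinase promoter and grows in 40 µg/ml kanamycin; loss of luminescence reflects streptokinase promoter inhibition or plain growth inhibition; 0% = median of DMSO wells and 100% = positive control at its reference dose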
PfHsp90 set2 – growth inhibition of PfHsp90-expressing yeast, primary screen, antimalarial PfHsp90 inhibitor project, S. cerevisiae, BacTiter-Glo luminescence, single point, set 2; BacTiter-Glo ATP, 48 h; yeast lacking PDR1 and PDR3 efflux regulators; inhibition, % at 9.4 µM; hit rate 0.32% among 310,000; AID 504621, 2011;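 active = every replicate shows inhibition above about 80%, whatever the replicate mean, limit read from the data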;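 note: 0% = DMSO neutral controls and 100% = 20 µM radicicol positive controls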
Beta cell apopt – inhibitors of cytokine-induced beta cell apoptosis, primary screen, luminescence; protection from apoptosis, % (test concentration not listed); hit rate 0.8% among 300,000; INS-1E cytokine-induced death, ATP luminescence, 48 h; percent of positive-control rescue, neutral wells zero;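 active = Every replicate reaches about 75%, or at least half do and their mean reaches it too, limit read from the data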;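 note: 0% = cytokine-treated negative control wells and 100% = positive control rescue; higher means more ATP so stronger rescue from cytokine killing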
CSC inhib – cancer stem cell viability inhibitors, primary screen, luminescence. cancer stem cell-like cells viability. inhibition, % at 7.5 µM. hit rate 1.1% among 300,000. AID 2717, 2010; in the data active = inhibition above about 75%; tested in HMLE shEcad cells
HIF act – HIF pathway transcriptional activators, primary screen, cell-based, U2OS HRE-luciferase, luminescence; U2OS HRE-luciferase reporter; normalized: DMSO 0%, desferrioxamine 100%; activation, % at 7.5 µM (by protocol); hit rate 0.32% among 300,000;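 active = mean activation of at least 10% of the iron chelator positive control signal, with at least half of replicates also reaching 10%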
T cruzi inh – inhibitors of intracellular T. cruzi growth, primary screen, luminescence, NIH3T3 host cells; T. cruzi beta-gal in NIH3T3, 90 h; inhibition, % (test concentration not listed); hit rate 1.4% among 300,000;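 active = mean inhibition across valid replicates above about 55%, limit read from the data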;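 note: signal also drops with host cell toxicity which is not excluded here; 0% = plate median of DMSO wells and 100% = zero luminescence signal; higher percent means less beta-gal luminescence so fewer parasites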
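System – NIH/3T3 host cells with β-galactosidase reporter T. cruzi · Doses – single 50 nL compound addition per well in DMSO · Reagent – 5000 T. cruzi trypomastigotes/well · Medium – Low-serum DMEM with 2% FBS · Timing – ≥90 h infection period, 3 h prior cell attachment · Evaluation – parasite load inhibition, % · Technique – GalScreen luminescence, 60 min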
* marks the source's active call; other numbers are inactive results; ? = inconclusive; . = no result shown.

SMILES	SKKanGAS inh	PfHsp90 set2	Beta cell apopt	CSC inhib	HIF act	T cruzi inh
Cc1cc(N/N=C/c2ccc(O)cc2O)nc(-c2ccccc2O)n1	13.7	-63.3	75.9*	99.1*	20.8*	60.4*
O=C(CN(c1cccc(C(F)(F)F)c1)S(=O)(=O)c1ccc(Cl)c([N+](=O)[O-])c1)NCc1ccccc1Cl	22.4	-40.6	-9.0	100.8*	0.0	22.6
Cc1cccc(N2CC(C)Cn3c2nc2c3c(=O)[nH]c(=O)n2C)c1 (centres undefined)	0.3	-11.6	-0.2	15.5	-13.5	-8.6
NC(=S)NN=C1C=CCCC1	.	19.3	.	.	.	.
O=c1cc(N2CCCCC2)c(-c2ccccc2)nn1Cc1ccccc1	.	-10.5	4.1	105.1*	-0.3	48.4
S=C(NCc1cccs1)Nc1cc(Cl)cc(Cl)c1	65.8*	-23.7	9.0	60.8	-0.7	32.1
CCc1c(C)nc2ncnn2c1NCCc1ccc(OC)cc1	14.7	-17.1	97.2*	47.2	-0.8	-37.3
O=C(Nc1cc(C(F)(F)F)cc(C(F)(F)F)c1)Nc1cnn(-c2ccc([N+](=O)[O-])cc2)c1C(F)(F)F	32.5	15.3	115.7*	101.9*	-0.1	-6.6
O=C(Cn1c(=O)oc2ccccc21)Nc1ccc(Br)cc1	-2.0	0.4	0.2	-9.8	-0.2	-20.2
C=C(C)COc1ccc(-c2ncnc(C(F)(F)F)c2-c2ccc(OC)cc2)c(O)c1	20.3	2.0	16.7	24.5	-0.1	15.3
OC(CN1CCCCC1)Cn1c2ccc(Cl)cc2c2cc(Cl)ccc21 (centres undefined)	4.7	2.4	.	?	-21.7	81.9*
COc1cc(C(=O)Oc2ccccc2/C=N/NC(=O)c2ccc(C)cc2)cc(OC)c1OC	18.0	-2.5	102.5*	13.3	9.6*	2.9
Cn1nc(C(C)(C)C)c([N+](=O)[O-])c1C(=O)N1CCCCCC1	-0.7	13.4	-8.7	5.2	0.0	1.8
Cc1cc(C)nc(-n2ncc3c2CC(c2cccc(Cl)c2)CC3=O)n1 (centres undefined)	5.9	-27.2	-12.2	81.1*	0.8	7.7
COc1cc(F)ccc1CN1CCC(n2nccc2NC(=O)C2CCOC2)CC1 (centres undefined)	52.0*	-16.5	.	-1.6	0.3	7.0
Cc1cc(NC(=O)c2cc(-c3ccc(OC(C)C)cc3)nc3ccccc23)no1	4.2	-9.5	9.7	12.2	1.5	39.4
COc1ccc(/C=C/C(=O)N2c3ccccc3Sc3ccc(C(F)(F)F)cc32)cc1	-3.0	36.2	3.6	15.3	-0.2	57.1*
CC1=C(C(=O)OC2CCCCC2)C(c2cccnc2)n2nnnc2N1 (centres undefined)	4.6	-28.0	1.0	5.4	-0.1	59.2*
Brc1ccc(Br)c2cnccc12	.	-2.5	.	.	.	.
c1coc(CNc2nc(N3CCCCC3)nc3ccccc23)c1	8.0	9.1	21.6	3.3	-0.6	48.5
CCOC(=O)CC1C(=O)NCCN1C(=O)COc1ccc(C(C)(C)C)cc1 (centres undefined)	0.4	-21.7	-6.2	-4.6	-0.1	3.2
COc1cc(/C=C2/SC(=S)N(Cc3ccccc3)C2=O)ccc1OCC(=O)O	20.4	-8.2	-5.5	20.1	0.5	-2.2
Cc1ccc(/C=C/C(=O)NC(=S)Nc2ccc(S(=O)(=O)Nc3cc(C)on3)cc2)cc1	52.4*	-7.8	2.7	-7.6	0.1	-4.0
O=C(Nc1ccccc1F)c1cc(S(=O)(=O)N2CCOCC2)cs1	1.5	1.4	-2.7	-12.3	0.1	-9.1
Cc1sc2ncnc(SCC(=O)NCC3CCCO3)c2c1C (centres undefined)	.	-3.6	-0.5	.	.	.
SMILES	SKKanGAS inh	PfHsp90 set2	Beta cell apopt	CSC inhib	HIF act	T cruzi inh
O=c1[nH]c(CNCc2cccnc2)nc2ccccc12	-4.7	24.6	-4.8	-8.1	-0.2	-3.4
CCC(C)C(N)C(=O)N1CCCC1C(=O)NC(C(=O)O)C(C)CC (centres undefined)	.	-6.1	.	.	.	.
O=C(CSc1nc2cc(C(=O)O)ccc2c(=O)n1-c1ccc(F)cc1)Nc1ccc(F)c(F)c1F	21.9	1.1	-8.2	1.9	0.4	3.3
O=C(Nc1ccncc1)c1cc(-c2cccc(Br)c2)nc2ccccc12	13.4	.	32.9	106.1*	-0.2	40.0
COc1cccc(C(=O)NC(=S)Nc2ccccc2N2CCOCC2)c1	38.6	15.9	7.9	115.6*	0.5	-2.6
O=C(C[C@H]1C/C=C\CC[C@@H](Cc2ccc(F)cc2)C(=O)O[C@H](c2ccccc2)CNC1=O)N[C@H](CO)Cc1ccccc1	.	-4.8	4.5	16.0	.	.
Cc1ccc(NC(=O)/C(=C\c2ccc([N+](=O)[O-])cc2)NC(=O)c2ccccc2)cc1	6.2	21.7	-2.1	-13.5	-22.6	-4.6
O=C(Nc1ccccc1)Nc1ccccc1-n1ccnc1	-8.3	3.5	5.3	-19.0	-0.7	60.8*
CCOC(=O)c1c(NC(=O)C[n+]2ccc(Cc3ccccc3)cc2)sc(C)c1C	-4.4	-20.9	77.6*	-8.1	-0.1	58.9*
CC(C)Sc1nsc2nc(=O)c(/C=C3\C=Nc4ccccc43)c(N)n12	73.9*	-66.0	1.9	34.7	1.0	-3.5
OC(Cn1cncn1)(c1ccc(F)cc1)c1ccc(Cl)cc1 (centres undefined)	1.4	94.0*	-0.6	0.5	0.9	37.8
CC(=NNc1ccc2ccccc2n1)c1ccccc1O	.	24.1	.	.	.	.
CCC(C)NCCOCCOc1ccc(F)cc1 (centres undefined)	8.5	.	-7.6	4.8	0.5	55.0*
O=C(NCC(c1cccs1)N1CCOCC1)c1ccc(Cl)s1 (centres undefined)	-9.0	-7.7	1.7	77.9*	0.5	-35.6
COc1nc(NCc2cccnc2)nc(NC2CCCCC2)n1	-10.8	20.9	3.5	.	1.7	1.8
Cc1ccc(S(=O)(=O)N2CCOCC2)cc1C(=O)NCCc1ccc(Cl)cc1	.	8.5	2.7	.	.	.
c1ccc2c(Nc3nnc(-c4ccncc4)s3)cccc2c1	5.1	-69.3	1.1	6.7	2.5	57.5*
C/C(=N\Nc1ccc2nncn2n1)c1ccco1	-0.2	5.4	-2.3	-11.2	0.0	-5.2
O=[N+]([O-])c1ccccc1/C=N/N1CCN(c2ccncc2S(=O)(=O)N2CCCCC2)CC1	19.0	4.0	8.5	3.8	0.4	76.3*
C/C(=N\Nc1ccc2nncn2n1)c1ccccn1	41.6	.	79.6*	98.5*	128.7*	63.4*
Cc1nn2c(NCc3ccccn3)cc(C(C)C)nc2c1-c1ccccc1	100.8*	5.0	61.2	50.7	-0.1	54.0
